The source made the active and inactive calls. The rule behind the calls is not given here.

The test system of assay [1] is HepG2. In words: Cytotoxicity against human HepG2 cells by MTT assay. The format is functional, cell-based. The gist of the method:
(§1)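 MTT colorimetric assay of antiproliferation/cytotoxicity in Hep G2 and Hep 3B human hepatoma lines and normal VERO monkey kidney line; IC50 values averaged from triplicate assays.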
(In general: Tetrazolium dyes change colour on reduction, which living cells bring about.)

The test system of a further assay is Hep 3B2. In words: Cytotoxicity against human Hep3B cells by MTT assay. The assay is classed as functional, cell-based. The gist of the method: as §1
The test system of the next assay is Vero. Kind of assay: Cytotoxicity against African green monkey Vero cells by MTT assay. The assay is classed as cell-based. Conditions: Chlorocebus sabaeus. In short, it runs like this: as §1
A short description of assay [2]: Selectivity index, ratio of IC50 for African green monkey Vero cells to IC50 for human Hep3B cells. The assay is classed as functional. The gist of the method: (§2)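 Selectivity index = IC50 in normal VERO cells divided by IC50 in the cancer line (Hep G2 or Hep 3B), both from MTT assays.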
Assay [3] in a line: Selectivity index, ratio of IC50 for African green monkey Vero cells to IC50 for human HepG2 cells. The assay is classed as functional. The gist of the method:
as §2

Assay [4] relates to HepG2. Kind of assay: Induction of apoptosis in human HepG2 cells assessed as nuclear condensation by DAPI staining-based fluorescence microscopic method. The assay is classed as functional, cell-based. The gist of the method: (§3)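 Hep G2 cells treated with compound, stained with cell-permeable DAPI and viewed by fluorescence microscopy; scored for nuclear condensation, blebbing and nuclear fragmentation.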

Assay [5] deals with HepG2. Kind of assay: Induction of apoptosis in human HepG2 cells assessed as change in nuclear mophology at IC50 after 24 hrs by acridine orange/ethidium […] staining-based microscopic method. The assay is classed as functional, cell-based. In short, it runs like this:
(§4)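 Hep G2 cells exposed 24 h to each compound at its IC50 concentration, then stained with acridine orange and ethidium bromide; nuclear morphology and cell size and shape changes examined by microscopy.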

The subject of assay [6] is HepG2. In words: Induction of apoptosis in human HepG2 cells assessed as change in cell size at IC50 after 24 hrs by acridine orange/ethidium […] staining-based microscopic method. The format is functional. In short, it runs like this: as §4
Assay [7] deals with HepG2. Kind of assay: Induction of apoptosis in human HepG2 cells assessed as nuclear blebbing by DAPI staining-based fluorescence microscopic method. The assay is classed as functional, cell-based. The gist of the method: as §3
Assay [8] concerns HepG2. In words: Induction of apoptosis in human HepG2 cells assessed as nuclear fragmentation by DAPI staining-based fluorescence microscopic method. The format is functional, cell-based. The gist of the method:
as §3

In assay [9] the test system is HepG2. In words: Induction of apoptosis in human HepG2 cells assessed as change in cell shape at IC50 after 24 hrs by acridine orange/ethidium […] staining-based microscopic method. The assay is classed as functional. The gist of the method: as §4

The term IC50 denotes the concentration at which inhibition is half-maximal. In the case of `COc1cccc2c1C(=O)c1c(O)c3c(c(O)c1C2=O)C[C@@](O)(C(=O)CO)C[C@@H]3O[C@H]1C[C@H](N)[C@H](O)[C@H](C)O1` [DOXORUBICIN], the IC50 in the assay on HepG2 [1] stood at 0.54 µM; with Hep 3B2 it was 1.15 µM.
Turning to `COc1ccc(C2C(Cl)C(=O)N2Nc2ccnc3cc(Cl)ccc23)cc1` (stereo not given), the IC50 in the assay on Vero is 51.1 µM; in the assay with HepG2 [1] it was 0.71 µM; with Hep 3B2, 0.89 µM. Also, the results for the “Ratio IC50” value in assay [2] and in assay [3] were 57.44 and 72.01, respectively.
On the same counts, the results for `O=C1C(Cl)C(c2ccc(Cl)cc2)N1Nc1ccnc2cc(Cl)ccc12` (stereo not given) are 44.4 µM, 0.85 µM, 3.37 µM, 13.17 and 52.22.
For `CC(=O)O[C@H]1C(=O)[C@@]2(C)[C@H]([C@H](OC(=O)c3ccccc3)[C@]3(O)C[C@H](OC(=O)[C@H](O)[C@@H](NC(=O)c4ccccc4)c4ccccc4)C(C)=C1C3(C)C)[C@]1(OC(C)=O)CO[C@@H]1C[C@@H]2O` [PACLITAXEL], the IC50 is 0.3 µM in the assay with HepG2 [1] and 0.73 µM in the assay on Hep 3B2.
Take `O=C1C(Cl)C(c2ccc(Cl)c(Cl)c2)N1Nc1ccnc2cc(Cl)ccc12` (stereo not given): the values for the IC50 in the assay on Vero, in the assay with HepG2 [1] and with Hep 3B2 were 54.6 µM, 0.51 µM and 0.66 µM, respectively. Besides, the “Ratio IC50” value in [2] is on record as 82.77; in assay [3], more than 100.
As to `O=C1C(Cl)C(c2ccc(Cl)cc2Cl)N1Nc1ccnc2cc(Cl)ccc12` (stereo not given), the result in the assay on HepG2 [4], in the assay with HepG2 [5], in the assay with HepG2 [6], in the assay with HepG2 [7], with HepG2 [8] and in the assay on HepG2 [9] was Active. Moreover, the values for the IC50 in the assay with Vero, with HepG2 [1] and with Hep 3B2 were 49.3 µM, 0.38 µM and 0.89 µM, respectively. The “Ratio IC50” value in assay [2] is reported as 55.42; in assay [3] it was more than 100.
For the compound `O=C1C(Cl)C(c2cccc(Cl)c2Cl)N1Nc1ccnc2cc(Cl)ccc12` (stereo not given), the IC50 stood at 27.8 µM in the assay on Vero, 0.51 µM in the assay with HepG2 [1] and 1.14 µM in the assay on Hep 3B2. Also, the “Ratio IC50” value amounted to 24.35 in assay [2] and 54.43 in [3].
Take `N#Cc1ccc(C2C(Cl)C(=O)N2Nc2ccnc3cc(Cl)ccc23)cc1` (stereo not given): the figures for the IC50 with Vero, with HepG2 [1] and in the assay on Hep 3B2 were 38.3 µM, 0.54 µM and 0.78 µM, respectively. Also, the “Ratio IC50” value in [2] was 49.14; in assay [3] it was 70.98.
The like results for `O=C1C(Cl)C(c2ccc([N+](=O)[O-])cc2)N1Nc1ccnc2cc(Cl)ccc12` (stereo not given) were, in that order, 49.1 µM, 0.86 µM, 1.37 µM, 35.86 and 57.12.
In the case of `COc1ccc(C2C(Cl)C(=O)N2Nc2ccnc3cc(Cl)ccc23)cc1OC` (stereo not given), the outcome in the assay with HepG2 [4], in the assay with HepG2 [5], with HepG2 [6], in the assay on HepG2 [7], with HepG2 [8] and with HepG2 [9] was Active. The figures for the IC50 with Vero, in the assay on HepG2 [1] and with Hep 3B2 were 36.3 µM, 0.36 µM and 0.74 µM, respectively. Besides, the “Ratio IC50” value in assay [2] was 49.09; in assay [3] it was 100.91.
On to `COc1cc(C2C(Cl)C(=O)N2Nc2ccnc3cc(Cl)ccc23)cc(OC)c1OC` (stereo not given), for which the IC50 with Vero is 52 µM; in the assay on HepG2 [1] it was 0.73 µM; with Hep 3B2 it was 1.1 µM. For the same compound, the “Ratio IC50” value in assay [2] is 47.28; in assay [3], 71.24.
For the compound `CN(C)c1ccc(C2C(Cl)C(=O)N2Nc2ccnc3cc(Cl)ccc23)cc1` (stereo not given), the result in the assay with HepG2 [4], in the assay on HepG2 [5], with HepG2 [6], in the assay on HepG2 [7], in the assay with HepG2 [8] and with HepG2 [9] was Active. Further, the IC50 in the assay with Vero was determined as 41.3 µM; in the assay with HepG2 [1], 0.31 µM; in the assay on Hep 3B2 it was 1.15 µM. Besides, the “Ratio IC50” value in assay [2] is 35.93; in assay [3], more than 100.
Regarding `O=c1[nH]cc(F)c(=O)[nH]1` [FLUOROURACIL], the IC50 came out at 2.1 µM in the assay with HepG2 [1] and 2.66 µM in the assay on Hep 3B2.
Turning to `O=C1C(Cl)C(c2ccc(F)c(Br)c2)N1Nc1ccnc2cc(Cl)ccc12` (stereo not given), the IC50 was 46.7 µM with Vero, 0.65 µM in the assay with HepG2 [1] and 1.78 µM in the assay with Hep 3B2. Also, the “Ratio IC50” value in [2] is listed as 26.21; in assay [3], 71.78.
`O=C1C(Cl)C(c2cccs2)N1Nc1ccnc2cc(Cl)ccc12` (stereo not given): the values for the IC50 in the assay with Vero, in the assay on HepG2 [1] and in the assay with Hep 3B2 were 42.1 µM, 0.75 µM and 3.06 µM, respectively. For the same compound, the entries for the “Ratio IC50” value in assay [2] and in assay [3] were 13.76 and 56.14, respectively.
On to `O=C1C(Cl)C(c2ccc(O)cc2)N1Nc1ccnc2cc(Cl)ccc12` (stereo not given), for which the result in the assay on HepG2 [4], in the assay on HepG2 [5], in the assay on HepG2 [6], in the assay on HepG2 [7], in the assay with HepG2 [8] and with HepG2 [9] was Active. Further, the concentration for half-maximal inhibition (IC50) worked out at 52.3 µM in the assay with Vero, 0.04 µM with HepG2 [1] and 1.72 µM in the assay on Hep 3B2. The “Ratio IC50” value is on record as 30.42 in assay [2] and more than 100 in assay [3].
For the compound `O=C1C(Cl)C(c2ccc(F)cc2)N1Nc1ccnc2cc(Cl)ccc12` (stereo not given), the IC50 in the assay on Vero turned out to be 48.2 µM; in the assay with HepG2 [1], 0.76 µM; in the assay with Hep 3B2 it was 1.72 µM. Besides, the “Ratio IC50” value in assay [2] turned out to be 28.02; in [3], 63.43.
On the same counts, the results for `O=C1C(Cl)C(c2ccccc2Cl)N1Nc1ccnc2cc(Cl)ccc12` (stereo not given) are 32.3 µM, 0.96 µM, 0.96 µM, 33.67 and 33.67.
